Experimental data from ChEMBL document CHEMBL1132628, “Quinuclidine inhibitors of 2,3-oxidosqualene cyclase-lanosterol synthase: optimization from lipid profiles” (J Med Chem, 1999).
pIC50: −log10 of the molar value.

molecular target: T1, Squalene synthase (Rattus norvegicus, UniProt Q02769); assay: Compound was measured for the inhibition of rat microsomal squalene synthase enzyme
T1 sequence (Q02769 whole entry): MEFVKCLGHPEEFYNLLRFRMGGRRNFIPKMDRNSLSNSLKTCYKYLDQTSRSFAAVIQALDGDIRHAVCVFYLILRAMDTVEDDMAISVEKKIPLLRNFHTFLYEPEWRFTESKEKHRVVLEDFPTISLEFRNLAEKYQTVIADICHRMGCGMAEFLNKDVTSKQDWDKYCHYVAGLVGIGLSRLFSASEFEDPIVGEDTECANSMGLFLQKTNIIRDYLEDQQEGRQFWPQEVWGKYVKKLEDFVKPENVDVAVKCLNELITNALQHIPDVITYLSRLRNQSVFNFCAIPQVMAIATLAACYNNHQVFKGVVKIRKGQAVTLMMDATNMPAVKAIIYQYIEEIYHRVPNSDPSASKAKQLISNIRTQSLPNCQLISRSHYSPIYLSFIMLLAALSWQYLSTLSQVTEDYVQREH

Q: With `C=CCc1cc(CCC(=O)OCC)ccc1C#CC1(O)CN2CCC1CC2` (centres undefined) as the compound, how does the pIC50 read?
A: 8.22

molecular target: T2, Lanosterol synthase (Rattus norvegicus) (UniProt P48450); assay: The in vivo assay of compound for inhibition of cholesterol biosynthesis was measured on Oxidosqualene-lanosterol cyclase of rat at 5 mg/kg; format: functional, organism-based; parameters: dose 5 mg/kg
T2 sequence (whole entry): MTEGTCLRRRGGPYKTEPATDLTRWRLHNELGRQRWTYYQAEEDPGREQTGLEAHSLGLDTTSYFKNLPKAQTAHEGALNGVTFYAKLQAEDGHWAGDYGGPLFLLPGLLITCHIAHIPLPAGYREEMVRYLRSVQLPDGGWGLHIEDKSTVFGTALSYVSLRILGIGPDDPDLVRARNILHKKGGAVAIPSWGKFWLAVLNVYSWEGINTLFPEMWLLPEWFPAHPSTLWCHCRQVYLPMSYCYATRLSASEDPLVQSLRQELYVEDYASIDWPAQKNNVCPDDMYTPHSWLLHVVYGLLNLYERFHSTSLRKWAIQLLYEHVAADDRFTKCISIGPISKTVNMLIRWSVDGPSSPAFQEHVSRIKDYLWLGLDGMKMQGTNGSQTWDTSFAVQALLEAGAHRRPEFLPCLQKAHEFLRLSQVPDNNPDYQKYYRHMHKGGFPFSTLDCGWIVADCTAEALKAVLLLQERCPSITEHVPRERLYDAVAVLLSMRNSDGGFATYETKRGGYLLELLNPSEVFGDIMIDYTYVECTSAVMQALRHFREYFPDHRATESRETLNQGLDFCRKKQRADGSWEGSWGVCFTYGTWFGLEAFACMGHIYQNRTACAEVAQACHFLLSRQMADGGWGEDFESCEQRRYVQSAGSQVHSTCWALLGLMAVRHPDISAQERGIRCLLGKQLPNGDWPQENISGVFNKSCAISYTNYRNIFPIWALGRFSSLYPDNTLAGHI
Procedure, shortened: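 Female rats (130 ± 20 g) on reverse lighting dosed orally in DMSO/HPMC; tritiated mevalonate (2.5 μCi) given 1 h later, rats killed after another 1 h. Liver extracts run on HPLC with radiodetection; peaks assigned against standard sterol intermediates' retention times; cholesterol synthesis inhibition from peak area, plus intermediate selectivity profile.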

Q: `O=C(c1ccc(Cl)cc1)c1ccc(OC2CN3CCC2CC3)cc1` (centres undefined) was tested. Which inhibition did it give?
A: 92%

Q: For `O=C(/C=C1\CN2CCC1CC2)c1ccc(C(=O)c2ccc(Br)cc2)cc1`, which inhibition is on record?
A: 84%

molecular target: T2, Lanosterol synthase (Rattus norvegicus); assay: The in vivo assay of compound for inhibition of cholesterol biosynthesis was measured on Oxidosqualene-lanosterol cyclase of rat at 5 mg/kg

Q: How did the inhibition turn out when `Brc1ccc(SC2CN3CCC2CC3)cc1` (centres undefined) was run?
A: 47%

Q: How did the inhibition turn out when `O=C(c1ccc(Br)cc1)c1ccc(C#CC2(O)CN3CCC2CC3)cc1` (centres undefined) was run?
A: 59%

Q: How did the inhibition turn out when `OC1(C#Cc2ccc(Sc3ccc(Br)cc3)cc2)CN2CCC1CC2` (centres undefined) was run?
A: 79%

Q: `O=S(=O)(c1ccc(Br)cc1)c1ccc(C#CC2(O)CN3CCC2CC3)cc1` (centres undefined) was tested. Which inhibition did it give?
A: 94%

Q: Which inhibition does the source give for `Brc1cccc(SC2CN3CCC2CC3)c1` (centres undefined) here?
A: < 5%

Q: `OC1(C#Cc2ccc(Oc3ccc(Br)cc3)cc2)CN2CCC1CC2` (centres undefined) was tested. Which inhibition did it give?
A: 55%

Q: With `[O-][S+](c1ccc(Br)cc1)c1ccc(C#CC2(O)CN3CCC2CC3)cc1` (centres undefined) as the compound, how does the inhibition read?
A: 83%

Q: For `Brc1ccccc1SC1CN2CCC1CC2` (centres undefined), which inhibition is on record?
A: < 5%

Q: Which inhibition does the source give for `O=C(c1ccc(C(F)(F)F)cc1)N1CCC(=Cc2ccc(C3=NCCO3)cc2)CC1` here?
A: 98%

molecular target: T3, Lanosterol synthase (Rattus norvegicus, UniProt P48450); assay: Inhibition of compound was measured on rat microsomal Oxidosqualene-lanosterol cyclase
T3 sequence (P48450 whole entry): T2 sequence (whole entry)
Procedure, shortened: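 Rat liver microsomes diluted in 50 mM phosphate buffer pH 7.4 with tween; compounds from DMSO stocks (10^-4 M, serial tenfold dilutions) preincubated with microsomes 10 min at 37 °C, then cold plus radiolabelled oxidosqualene added, 1 h incubation. Stopped with ethanolic KOH, heated 80 °C 2 h, hexane-extracted; inhibition from radiolabelled product.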

Q: `OC1(c2ccc(-c3ccccc3)cc2)CN2CCC1CC2` (centres undefined) was tested. Which pIC50 did it give?
A: < 7.00

Q: With `C=CCc1cc(CCC(=O)OCC)ccc1C#CC1(O)CN2CCC1CC2` (centres undefined) as the compound, how does the pIC50 read?
A: < 7.00
